The record followed here is ChEMBL document CHEMBL1153536, “5-lipoxygenase-activating protein inhibitors: development of 3-[3-tert-butylsulfanyl-1-[4-(6-methoxy-pyridin-3-yl)-benzyl]-5-(pyridin-2-ylmethoxy)-1H-indol-2-yl]-2,2-dimethyl-propionic acid (AM103)” (J Med Chem, 2009).

The target in series [1] is T1, Arachidonate 5-lipoxygenase-activating protein (Homo sapiens, UniProt P20292).
T1 sequence (P20292 whole entry): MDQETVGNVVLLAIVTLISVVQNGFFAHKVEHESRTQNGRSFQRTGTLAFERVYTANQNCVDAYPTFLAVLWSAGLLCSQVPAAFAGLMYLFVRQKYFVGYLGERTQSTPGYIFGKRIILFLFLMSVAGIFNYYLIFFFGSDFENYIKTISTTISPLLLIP
Put plainly: Displacement of [3H]3-[5-(pyrid-2-ylmethoxy)-3-tert-butylthio-1-benzyl-indol-2-yl]-2,2-dimethylpropionic acid from FLAP in human polymorphonuclear cell membrane.

A short description of series [2]: Inhibition of calcium ionophore A-23187-stimulated LTB4 production in human leukocytes by ELISA. The format is functional, cell-based. Conditions: Leukocyte. A digest of the protocol:
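Dextran-sedimented, hypotonically lysed human leukocytes at 1.25 × 10^5 cells/mL, preincubated 5 min at 37 °C with compound in DMSO. Stimulated 5 min at 37 °C with A23187 (5 μL of 0.5 mM into 250 μL). Supernatant LTB4 measured by ELISA at 1:4 dilution; IC50 by nonlinear regression of % inhibition vs log concentration.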
In general terms: In an ELISA, binding on a coated surface is turned into a signal by an enzyme label.

Another series has as its system Blood. Briefly: Inhibition of calcium ionophore A-23187-stimulated LTB4 production in human whole blood by ELISA. The format is functional, tissue-based. A digest of the protocol: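 Heparinized human whole blood preincubated 15 min at 37 °C with compound in DMSO. Stimulated 30 min at 37 °C with A23187 (2 μL of 1.5 mM into 150 μL). Plasma LTB4 measured by ELISA at 1:100 dilution; IC50 by nonlinear regression. A single value is one assay averaging two donors.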

The target of a further series is Cytochrome P450 2C9 (Homo sapiens, UniProt P11712). Briefly: Inhibition of CYP2C9. The format is ADME.
Another series concerns the target Cytochrome P450 2D6 (Homo sapiens, UniProt P10635). Briefly: Inhibition of CYP2D6. Type of series: ADME.
A further series has as its target CYP3A4 (Homo sapiens, UniProt P08684). Briefly: Inhibition of CYP3A4 at 10 uM. The format is ADME.
The target in series [3] is T2, Cytochrome P450 3A4 (Homo sapiens, UniProt P08684). Put plainly: Inhibition of CYP3A4 assessed as inhibition rate.
For series [4], the target named is T2, Cytochrome P450 3A4. Put plainly: Inhibition of CYP3A4. Type of series: ADME.
A short description of series [5]: Bioavailability in Sprague-Dawley rat at 2 mg/kg, iv and 10 mg/kg, po. As to conditions: Sprague-Dawley, in vivo. The format is ADME, organism-based. A digest of the protocol: (§1)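 Male rats fasted overnight, 2 or 3 per route. Dosing was 2 mg/kg i.v. as a jugular bolus in PEG400/ethanol/water (40/10/50) and 10 mg/kg p.o. by gavage in 0.5% methylcellulose. Jugular cannula blood was sampled up to 24 h (8-9 samples). Plasma was acetonitrile-precipitated with buspirone internal standard and quantified by LC-MS/MS, positive ESI MRM, calibration […], LLOQ 1-5 ng/mL.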

Series [6] can be described thus: Half life in Sprague-Dawley rat at 2 mg/kg, iv. Type of series: ADME, organism-based. Conditions: in vivo. Also on record: dose 2 mg/kg, route intravenous. The procedure, abridged: as §1
A short description of series [7]: Cmax in Sprague-Dawley rat after 10 mg/kg oral dose. The format is ADME, organism-based. Also on record: dose 10 mg/kg, route oral. As to conditions: in vivo. The procedure, abridged: as §1
Series [8] in a line: AUC in Sprague-Dawley rat at 10 mg/kg, po. Type of series: ADME, organism-based. Conditions: plasma. Also on record: dose 10 mg/kg, route oral. The procedure, abridged: as §1
A short description of series [9]: Clearance in Sprague-Dawley rat at 2 mg/kg, iv and 10 mg/kg, po. As to conditions: in vivo. The format is ADME, organism-based. The procedure, abridged:
as §1

Series [10] can be described thus: Volume of distribution at steady state in Sprague-Dawley rat at 2 mg/kg, iv and 10 mg/kg, po. Type of series: ADME, organism-based. Conditions: in vivo, read-out: Vdss. A digest of the protocol: as §1
Series [11] deals with Prostaglandin G/H synthase 1 (Homo sapiens, UniProt P23219). Put plainly: Inhibition of COX1 in human whole blood. The format is tissue-based.
A short description of series [12]: Half life in Sprague-Dawley rat at 2 mg/kg, iv after 6 to 24 hrs. Type of series: ADME, organism-based. Conditions: in vivo. Also on record: dose 2 mg/kg, route intravenous. The procedure, abridged:
as §1

Sequence of Cytochrome P450 2D6 (P10635 whole entry): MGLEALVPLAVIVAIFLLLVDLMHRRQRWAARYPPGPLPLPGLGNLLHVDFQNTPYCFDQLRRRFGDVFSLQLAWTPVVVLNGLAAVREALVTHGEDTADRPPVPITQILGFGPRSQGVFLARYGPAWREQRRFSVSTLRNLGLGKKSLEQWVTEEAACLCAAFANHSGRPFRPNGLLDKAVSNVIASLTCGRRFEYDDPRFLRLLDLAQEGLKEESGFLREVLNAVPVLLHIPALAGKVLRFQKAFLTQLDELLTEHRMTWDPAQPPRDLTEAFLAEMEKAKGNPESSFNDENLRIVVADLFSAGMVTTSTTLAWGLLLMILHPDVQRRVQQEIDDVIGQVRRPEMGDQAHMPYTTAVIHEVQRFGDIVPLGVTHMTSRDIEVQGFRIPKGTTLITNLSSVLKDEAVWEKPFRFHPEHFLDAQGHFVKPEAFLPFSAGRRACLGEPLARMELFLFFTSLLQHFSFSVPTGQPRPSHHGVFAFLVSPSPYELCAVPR
T2 sequence (P08684 whole entry): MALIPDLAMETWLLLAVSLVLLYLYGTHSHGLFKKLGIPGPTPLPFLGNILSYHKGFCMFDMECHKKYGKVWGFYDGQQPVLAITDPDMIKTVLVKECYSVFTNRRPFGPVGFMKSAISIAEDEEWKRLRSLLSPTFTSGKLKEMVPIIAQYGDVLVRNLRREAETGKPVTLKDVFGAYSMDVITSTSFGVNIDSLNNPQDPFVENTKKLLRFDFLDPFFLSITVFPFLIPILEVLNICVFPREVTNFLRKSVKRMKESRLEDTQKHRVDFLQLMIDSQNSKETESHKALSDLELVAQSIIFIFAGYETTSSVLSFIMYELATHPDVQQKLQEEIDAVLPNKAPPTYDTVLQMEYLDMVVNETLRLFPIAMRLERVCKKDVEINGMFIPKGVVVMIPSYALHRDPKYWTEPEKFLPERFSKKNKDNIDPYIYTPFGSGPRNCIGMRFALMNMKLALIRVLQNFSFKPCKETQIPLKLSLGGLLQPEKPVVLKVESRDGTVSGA
Sequence of Cytochrome P450 2C9 (P11712 whole entry): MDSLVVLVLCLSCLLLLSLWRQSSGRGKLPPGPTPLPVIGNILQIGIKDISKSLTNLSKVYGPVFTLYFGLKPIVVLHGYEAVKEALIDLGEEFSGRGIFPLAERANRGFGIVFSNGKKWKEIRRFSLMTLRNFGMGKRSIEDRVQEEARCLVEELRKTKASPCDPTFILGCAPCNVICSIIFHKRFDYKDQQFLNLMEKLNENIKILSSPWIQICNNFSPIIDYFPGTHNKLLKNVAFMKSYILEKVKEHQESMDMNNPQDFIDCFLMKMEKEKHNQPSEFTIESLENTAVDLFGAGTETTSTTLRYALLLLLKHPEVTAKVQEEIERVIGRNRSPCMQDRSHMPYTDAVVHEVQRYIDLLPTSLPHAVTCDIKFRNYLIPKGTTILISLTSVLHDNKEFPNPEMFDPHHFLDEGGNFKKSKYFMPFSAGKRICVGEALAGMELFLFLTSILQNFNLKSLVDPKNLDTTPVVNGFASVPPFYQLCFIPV
Sequence of Prostaglandin G/H synthase 1 (P23219 whole entry): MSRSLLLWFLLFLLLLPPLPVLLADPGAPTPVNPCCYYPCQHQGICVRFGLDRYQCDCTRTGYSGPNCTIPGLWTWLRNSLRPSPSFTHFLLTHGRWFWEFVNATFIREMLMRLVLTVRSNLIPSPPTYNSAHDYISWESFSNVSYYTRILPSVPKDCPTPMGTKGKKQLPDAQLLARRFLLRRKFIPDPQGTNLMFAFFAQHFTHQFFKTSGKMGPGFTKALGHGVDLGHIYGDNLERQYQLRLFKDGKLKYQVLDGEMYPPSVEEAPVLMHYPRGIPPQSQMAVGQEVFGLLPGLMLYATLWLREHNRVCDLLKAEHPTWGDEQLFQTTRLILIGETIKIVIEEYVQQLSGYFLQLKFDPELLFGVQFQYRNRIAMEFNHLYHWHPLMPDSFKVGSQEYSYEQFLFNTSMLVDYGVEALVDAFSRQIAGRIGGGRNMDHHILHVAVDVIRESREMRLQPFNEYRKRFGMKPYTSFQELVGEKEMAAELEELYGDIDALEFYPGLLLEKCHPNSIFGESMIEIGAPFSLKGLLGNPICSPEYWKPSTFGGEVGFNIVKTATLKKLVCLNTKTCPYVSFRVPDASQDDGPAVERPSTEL
Sequence of CYP3A4 (P08684 whole entry): as the sequence (P08684 whole entry) above

Consider `Cc1ccc(-c2ccc(Cn3c(CC(C)(C)C(=O)O)c(SC(C)(C)C)c4cc(OCc5ccccn5)ccc43)cc2)cn1`, for which the IC50 (commonly the concentration needed to halve the response being measured) in [1] was 6.5 nM; in [2], 1.3 nM; in the series with Blood it was 577 nM; at Cytochrome P450 2C9 it was 10000 nM; against Cytochrome P450 2D6, over 10000 nM. Further, at 10 µM the inhibition against CYP3A4 was 64%.

On to `Cc1cnc(-c2ccc(Cn3c(CC(C)(C)C(=O)O)c(SC(C)(C)C)c4cc(OCc5ccccn5)ccc43)cc2)s1`, for which, on Cytochrome P450 3A4 [3], the TDI is 0.014 min⁻¹. Besides, the IC50 in [1] is 4.8 nM.

Turning to `CC(C)(C)Sc1c(CC(C)(C)C(=O)O)n(Cc2ccc(-c3nccs3)cc2)c2ccc(OCc3ccccn3)cc12`, the TDI at Cytochrome P450 3A4 [3] is 0.033 min⁻¹. Also, the IC50 came to 4.8 nM in series [1]; 1 nM in [2]; 273 nM in the series with Blood; 1400 nM against Cytochrome P450 3A4 [4]; 9100 nM on Cytochrome P450 2C9; 4000 nM at Cytochrome P450 2D6. In addition, in [5], the bioavailability (usually the share of a dose that reaches the circulation, judged against a reference dose that is usually intravenous) is 50%. For the same compound, the half-life (commonly the time in which the quantity being followed falls by half) in series [6] is 6.3 h. For the same compound, the concentration in series [7] peaked (Cmax) at 4300 ng/mL. In addition, in series [8], the AUC – broadly, the area under the concentration-time curve, a measure of exposure – came to 9540 ng·h/mL. This compound also returned a clearance in series [9] of 8.6 mL/min/kg. In addition, in series [10], the Vd stood at 0.71 L/kg.

With `CC(C)(C)Sc1c(CC(C)(C)C(=O)O)n(Cc2ccc(Cl)cc2)c2ccc(OCc3ccc4ccccc4n3)cc12` [QUIFLAPON], the TDI at Cytochrome P450 3A4 [3] was found to be 0.009 min⁻¹. Further, the IC50 in series [2] came out at 0.5 nM; with Blood, 540 nM; against Cytochrome P450 2C9 it was 500 nM; at Cytochrome P450 2D6, 11000 nM.

On to `CC(C)(C)CCc1c(CC(C)(C)C(=O)O)n(Cc2ccc(-c3nccs3)cc2)c2ccc(OCc3ccccn3)cc12`, for which the IC50 was found to be 229 nM in series [1], 5.3 nM in series [2] and 4860 nM in the series with Blood.

As to `COc1nc(-c2ccc(Cn3c(CC(C)(C)C(=O)O)c(SC(C)(C)C)c4cc(OCc5ccccn5)ccc43)cc2)cs1`, the TDI on Cytochrome P450 3A4 [3] was 0.018 min⁻¹. This compound displayed an IC50 in series [1] of 3.3 nM.

Regarding `CC(C)(C)Sc1c(CC(C)(C)C(=O)O)n(Cc2ccc(-c3ncc(F)s3)cc2)c2ccc(OCc3ccccn3)cc12`, the TDI at Cytochrome P450 3A4 [3] worked out at 0.017 min⁻¹. In addition, the IC50 in [1] came to 2.1 nM.

Turning to `COc1ccc(-c2cccc(Cn3c(CC(C)(C)C(=O)O)c(SC(C)(C)C)c4cc(OCc5ccccn5)ccc43)c2)cn1`, the IC50 in series [1] is 5.5 nM; in series [2], 1.2 nM; with Blood it was 934 nM; in series [11], 420 nM.

`Cc1ccc(-c2ccc(Cn3c(CC(C)(C)C(=O)O)c(SC(C)(C)C)c4cc(OCc5ccccn5)ccc43)cc2)nn1`: the IC50 in series [1] came out at 27 nM; in series [2] it was 17 nM; in the series on Blood it was 4370 nM.

Turning to `CC(C)(C)Sc1c(CC(C)(C)C(=O)O)n(Cc2ccc(-c3cccnc3)cc2)c2ccc(OCc3ccccn3)cc12`, the IC50 in series [1] was 9 nM; in series [2], 3.4 nM; in the series with Blood it was 370 nM; against Cytochrome P450 3A4 [4] it was 4700 nM; against Cytochrome P450 2C9 it was 15500 nM; on Cytochrome P450 2D6, 2600 nM. In series [5], the bioavailability turned out to be 8%. In addition, the concentration in [7] peaked (Cmax) at 920 ng/mL. The AUC in [8] came out at 1880 ng·h/mL. The clearance in series [9] was determined as 7 mL/min/kg. The Vd in series [10] was determined as 0.38 L/kg. The same compound showed a half-life in [12] of 7.6 h.

`CC(C)(Cc1c(CC2CCC2)c2cc(OCc3ccccn3)ccc2n1Cc1ccc(-c2nccs2)cc1)C(=O)O`: the IC50 in [1] is 6.6 nM; in series [2], 1.1 nM; in the series with Blood, 391 nM.

On to `CC(C)(Cc1cc2cc(OCc3ccccn3)ccc2n1Cc1ccc(-c2nccs2)cc1)C(=O)O`, for which the values for the IC50 (in series [1]; in [2]; in the series on Blood) were 299 nM, 19 nM and 5520 nM, respectively.

In the case of `COc1ccc(-c2ccc(Cn3c(CC(C)(C)C(=O)O)c(S(=O)(=O)C(C)(C)C)c4cc(OCc5ccccn5)ccc43)cc2)cn1`, the IC50 was 205 nM in [1], 59 nM in series [2] and 3420 nM in the series on Blood.

Regarding `CC(C)(C)Sc1c(CC(C)(C)C(=O)O)n(Cc2ccc(-c3cnccn3)cc2)c2ccc(OCc3ccccn3)cc12`, the figures for the IC50 (in series [1]; in series [2]; with Blood) were 28 nM, 12 nM and 1650 nM, respectively.

Take `COc1ccc(-c2ccc(Cn3c(CC(C)(C)C(=O)O)c([S+]([O-])C(C)(C)C)c4cc(OCc5ccccn5)ccc43)cc2)cn1` (stereo unspecified): the concentration for half-maximal inhibition (IC50) in [1] is 793 nM; in series [2], 2000 nM.

Consider `CC(C)(C)Sc1c(CC(C)(C)C(=O)O)n(Cc2ccc(-c3cncnc3)cc2)c2ccc(OCc3ccccn3)cc12`, for which the values for the IC50 (in series [1]; in series [2]; in the series with Blood) were 7.7 nM, 3.3 nM and 1040 nM, respectively.

With `CC(C)(C)Sc1c(CC(C)(C)C(=O)O)n(Cc2ccc(Cl)cc2)c2ccc(OCc3ccccn3)cc12`, the IC50 was 1.7 nM in series [1]; 0.8 nM in series [2]; 512 nM in the series on Blood; 11500 nM at Cytochrome P450 3A4 [4]; 1000 nM on Cytochrome P450 2C9; over 30000 nM at Cytochrome P450 2D6.

As for `CC(C)(Cc1c(C(=O)C2CCC2)c2cc(OCc3ccccn3)ccc2n1Cc1ccc(-c2nccs2)cc1)C(=O)O`, the values for the IC50 (in series [1]; in [2]; in the series with Blood) were 444 nM, 130 nM and 33500 nM, respectively.

Consider `CC(C)(C)Sc1c(CC(C)(C)C(=O)O)n(Cc2ccc(-c3ncccn3)cc2)c2ccc(OCc3ccccn3)cc12`, for which the IC50 is 6.9 nM in [1]; 6.4 nM in series [2]; 1210 nM in the series on Blood; over 10000 nM at Cytochrome P450 3A4 [4]; over 10000 nM against Cytochrome P450 2C9; over 10000 nM at Cytochrome P450 2D6.

On to `Cc1csc(-c2ccc(Cn3c(CC(C)(C)C(=O)O)c(SC(C)(C)C)c4cc(OCc5ccccn5)ccc43)cc2)n1`, for which the TDI at Cytochrome P450 3A4 [3] turned out to be 0.006 min⁻¹. For the same compound, the IC50 in series [1] came out at 7.3 nM.
